ChEMBL document CHEMBL5705899 (Biochem J, 2014)
Activity calls are given as the source filed them.

Assays:
[1] = target: Casein kinase I isoform gamma-2 (Homo sapiens) (UniProt P78368); assay: Inhibition of recombinant human N-terminal GST-tagged CK1g2 (1 to 415 residues) expressed in Escherichia coli assessed as remaining activity at 1 uM using RRKDLHDDEEDEAMSITA as substrate incubated for 30 mins in presence of [gamma-33P]ATP by filter binding method relative to control
[2] = target: Mitogen-activated protein kinase 7 (Homo sapiens) (UniProt Q13164); assay: Inhibition of recombinant human N-terminal His6-tagged ERK5 (1 to 816 residues) expressed in baculovirus infected Sf21 cells assessed as remaining activity at 1 uM using MBP as substrate incubated for 30 mins in presence of [gamma-33P]ATP by filter binding method relative to control
[3] = target: Inhibitor of nuclear factor kappa-B kinase subunit epsilon (Homo sapiens) (UniProt Q14164); assay: Inhibition of recombinant human N-terminal GST-tagged IKKepsilon (1 to 716 residues) expressed in baculovirus infected Sf21 cells assessed as remaining activity at 1 uM using MBP as substrate incubated for 30 mins in presence of [gamma-33P]ATP by filter binding method relative to control
[4] = target: Mitogen-activated protein kinase 10 (Homo sapiens) (UniProt P53779); assay: Inhibition of recombinant human N-terminal GST/C-terminal His6-tagged JNK3 (40 to 422 residues) expressed in Escherichia coli assessed as remaining activity at 1 uM using ATF2 as substrate incubated for 30 mins in presence of [gamma-33P]ATP by filter binding method relative to control
[5] = target: Tyrosine-protein kinase JAK2 (Homo sapiens) (UniProt O60674); assay: Inhibition of JAK2 (unknown origin) assessed as remaining activity at 1 uM relative to control
Outline: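 Dundee panel of 140 protein kinases, tested at a single 1 μM concentration. Each assay was run in triplicate. Remaining activity is expressed relative to a control reaction without inhibitor, as mean ± S.D. Conditions for each kinase were those of the screening centre.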

[6] = target: NT-3 growth factor receptor (Homo sapiens) (UniProt Q16288); assay: Inhibition of human TRKC at 1 uM using polyEy as substrate in presence of 33P-ATP by ProQinase assay
[7] = target: Receptor-type tyrosine-protein kinase FLT3 (Homo sapiens) (UniProt P36888); assay: Inhibition of human FLT3 at 1 uM using Poly(Ala,Glu,Lys,Tyr) as substrate in presence of 33P-ATP by ProQinase assay
[8] = target: Epidermal growth factor receptor (Homo sapiens) (UniProt P00533); assay: Inhibition of human EGFR at 1 uM using RBER-CHKtide as substrate in presence of 33P-ATP by ProQinase assay
[9] = target: MAP kinase-interacting serine/threonine-protein kinase 1 (Homo sapiens) (UniProt Q9BUB5); assay: Inhibition of human MKNK1 at 1 uM using RB-S6P as substrate in presence of 33P-ATP by ProQinase assay
[10] = target: Tyrosine-protein kinase SYK (Homo sapiens) (UniProt P43405); assay: Inhibition of human SYK (1 to 635 residues) at 1 uM using polyEY as substrate in presence of 33P-ATP by ProQinase assay
[11] = target: Serine/threonine-protein kinase Nek4 (Homo sapiens) (UniProt P51957); assay: Inhibition of human NEK4 at 1 uM using MBP as substrate in presence of 33P-ATP by ProQinase assay
[12] = target: Ribosomal protein S6 kinase alpha-3 (Homo sapiens) (UniProt P51812); assay: Inhibition of human RPS6KA3 at 1 uM using bio-4xCHKT as substrate in presence of 33P-ATP by ProQinase assay
[13] = target: 5'-AMP-activated protein kinase catalytic subunit alpha-1 (Homo sapiens) (UniProt Q13131); assay: Inhibition of human AMPKalpha1 (1 to 550 residues) at 1 uM using RBER-CHKtide as substrate in presence of 33P-ATP by ProQinase assay
5'-AMP-activated protein kinase catalytic subunit alpha-1 (Homo sapiens), sequence (Q13131 whole entry, looked up, the tested form may be a part): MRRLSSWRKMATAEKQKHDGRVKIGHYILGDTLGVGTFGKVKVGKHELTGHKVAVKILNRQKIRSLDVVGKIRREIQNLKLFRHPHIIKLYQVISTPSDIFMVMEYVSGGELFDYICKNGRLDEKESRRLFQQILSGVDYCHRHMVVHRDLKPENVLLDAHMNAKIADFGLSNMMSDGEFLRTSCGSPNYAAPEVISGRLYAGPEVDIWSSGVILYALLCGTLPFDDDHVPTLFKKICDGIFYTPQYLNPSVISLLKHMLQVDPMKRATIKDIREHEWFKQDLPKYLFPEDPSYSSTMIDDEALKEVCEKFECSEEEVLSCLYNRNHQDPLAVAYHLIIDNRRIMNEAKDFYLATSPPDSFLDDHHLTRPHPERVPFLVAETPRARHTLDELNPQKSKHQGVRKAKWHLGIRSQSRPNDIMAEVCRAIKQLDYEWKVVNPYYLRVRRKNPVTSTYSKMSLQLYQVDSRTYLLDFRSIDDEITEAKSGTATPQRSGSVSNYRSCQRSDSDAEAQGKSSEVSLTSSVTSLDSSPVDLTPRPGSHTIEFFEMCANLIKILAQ

[14] = target: Inhibitor of nuclear factor kappa-B kinase subunit beta (Homo sapiens) (UniProt O14920); assay: Inhibition of human IKKbeta at 1 uM using RBER-CHKtide as substrate in presence of 33P-ATP by ProQinase assay
Inhibitor of nuclear factor kappa-B kinase subunit beta (Homo sapiens), sequence (O14920 whole entry): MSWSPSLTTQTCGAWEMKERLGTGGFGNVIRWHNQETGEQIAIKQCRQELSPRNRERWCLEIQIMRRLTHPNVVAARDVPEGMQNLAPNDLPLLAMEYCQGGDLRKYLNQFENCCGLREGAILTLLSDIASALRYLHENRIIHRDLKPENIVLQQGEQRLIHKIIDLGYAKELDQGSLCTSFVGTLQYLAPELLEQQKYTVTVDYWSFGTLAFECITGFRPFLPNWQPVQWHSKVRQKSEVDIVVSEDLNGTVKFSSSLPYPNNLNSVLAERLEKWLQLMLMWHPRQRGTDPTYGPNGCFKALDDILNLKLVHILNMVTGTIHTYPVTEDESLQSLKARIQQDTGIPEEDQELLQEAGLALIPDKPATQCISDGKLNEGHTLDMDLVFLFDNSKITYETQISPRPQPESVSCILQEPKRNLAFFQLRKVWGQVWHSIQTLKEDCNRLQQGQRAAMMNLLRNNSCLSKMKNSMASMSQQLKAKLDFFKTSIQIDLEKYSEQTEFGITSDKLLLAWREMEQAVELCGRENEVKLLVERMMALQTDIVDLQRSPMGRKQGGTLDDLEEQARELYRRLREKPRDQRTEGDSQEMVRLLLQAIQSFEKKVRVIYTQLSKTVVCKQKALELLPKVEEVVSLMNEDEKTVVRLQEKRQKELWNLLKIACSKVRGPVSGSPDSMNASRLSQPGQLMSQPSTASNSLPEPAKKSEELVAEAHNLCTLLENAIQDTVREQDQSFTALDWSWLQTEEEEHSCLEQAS

[15] = target: Mitogen-activated protein kinase kinase kinase 5 (Homo sapiens) (UniProt Q99683); assay: Inhibition of human ASK1 at 1 uM using RBER-GSK3 as substrate in presence of 33P-ATP by ProQinase assay
[16] = target: Serine/threonine-protein kinase PAK 4 (Homo sapiens) (UniProt O96013); assay: Inhibition of human PAK4 at 1 uM using bio-4xCHKT as substrate in presence of 33P-ATP by ProQinase assay
Serine/threonine-protein kinase PAK 4 (Homo sapiens), sequence (O96013 whole entry, looked up): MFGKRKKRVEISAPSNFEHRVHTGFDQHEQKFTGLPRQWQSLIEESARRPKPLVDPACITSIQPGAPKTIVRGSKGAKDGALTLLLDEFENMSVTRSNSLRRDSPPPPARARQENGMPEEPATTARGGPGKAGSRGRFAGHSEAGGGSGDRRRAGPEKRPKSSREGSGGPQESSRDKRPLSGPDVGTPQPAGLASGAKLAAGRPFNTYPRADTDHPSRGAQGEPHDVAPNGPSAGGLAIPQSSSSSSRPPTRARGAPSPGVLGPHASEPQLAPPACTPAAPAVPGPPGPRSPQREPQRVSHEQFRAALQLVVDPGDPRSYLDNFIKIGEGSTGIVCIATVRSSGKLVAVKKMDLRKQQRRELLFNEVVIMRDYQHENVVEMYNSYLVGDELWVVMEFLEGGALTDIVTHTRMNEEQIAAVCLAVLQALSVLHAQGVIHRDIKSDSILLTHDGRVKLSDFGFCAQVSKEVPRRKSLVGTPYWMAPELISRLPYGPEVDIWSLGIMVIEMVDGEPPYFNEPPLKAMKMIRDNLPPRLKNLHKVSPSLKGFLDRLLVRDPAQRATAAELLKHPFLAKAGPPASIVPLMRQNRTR

[17] = target: Ribosomal protein S6 kinase alpha-6 (Homo sapiens) (UniProt Q9UK32); assay: Inhibition of human RPS6KA6 at 1 uM using RBER-GSK3 as substrate in presence of 33P-ATP by ProQinase assay
[18] = target: Glycogen synthase kinase-3 beta (Homo sapiens) (UniProt P49841); assay: Inhibition of human GSK3beta at 1 uM using RBER-CHKtide as substrate in presence of 33P-ATP by ProQinase assay
Glycogen synthase kinase-3 beta (Homo sapiens), sequence (P49841 whole entry, looked up): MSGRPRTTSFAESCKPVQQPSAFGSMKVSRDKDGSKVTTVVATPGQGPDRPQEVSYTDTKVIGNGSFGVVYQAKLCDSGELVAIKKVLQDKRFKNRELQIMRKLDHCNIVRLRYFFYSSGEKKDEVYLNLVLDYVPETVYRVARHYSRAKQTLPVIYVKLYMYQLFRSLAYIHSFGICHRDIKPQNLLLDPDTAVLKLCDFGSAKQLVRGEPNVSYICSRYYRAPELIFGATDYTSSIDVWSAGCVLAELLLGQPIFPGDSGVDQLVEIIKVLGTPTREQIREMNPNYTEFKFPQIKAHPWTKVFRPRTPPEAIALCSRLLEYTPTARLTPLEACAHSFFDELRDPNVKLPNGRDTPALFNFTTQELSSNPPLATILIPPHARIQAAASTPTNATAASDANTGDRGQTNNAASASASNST

[19] = target: Dual specificity mitogen-activated protein kinase kinase 2 (Homo sapiens) (UniProt P36507); assay: Inhibition of human MEK2 at 1 uM using RBER-IRStide as substrate in presence of 33P-ATP by ProQinase assay
[20] = target: G protein-coupled receptor kinase 3 (Homo sapiens) (UniProt P35626); assay: Inhibition of human GRK3 at 1 uM using casein as substrate in presence of 33P-ATP by ProQinase assay
G protein-coupled receptor kinase 3 (Homo sapiens), sequence (P35626 whole entry): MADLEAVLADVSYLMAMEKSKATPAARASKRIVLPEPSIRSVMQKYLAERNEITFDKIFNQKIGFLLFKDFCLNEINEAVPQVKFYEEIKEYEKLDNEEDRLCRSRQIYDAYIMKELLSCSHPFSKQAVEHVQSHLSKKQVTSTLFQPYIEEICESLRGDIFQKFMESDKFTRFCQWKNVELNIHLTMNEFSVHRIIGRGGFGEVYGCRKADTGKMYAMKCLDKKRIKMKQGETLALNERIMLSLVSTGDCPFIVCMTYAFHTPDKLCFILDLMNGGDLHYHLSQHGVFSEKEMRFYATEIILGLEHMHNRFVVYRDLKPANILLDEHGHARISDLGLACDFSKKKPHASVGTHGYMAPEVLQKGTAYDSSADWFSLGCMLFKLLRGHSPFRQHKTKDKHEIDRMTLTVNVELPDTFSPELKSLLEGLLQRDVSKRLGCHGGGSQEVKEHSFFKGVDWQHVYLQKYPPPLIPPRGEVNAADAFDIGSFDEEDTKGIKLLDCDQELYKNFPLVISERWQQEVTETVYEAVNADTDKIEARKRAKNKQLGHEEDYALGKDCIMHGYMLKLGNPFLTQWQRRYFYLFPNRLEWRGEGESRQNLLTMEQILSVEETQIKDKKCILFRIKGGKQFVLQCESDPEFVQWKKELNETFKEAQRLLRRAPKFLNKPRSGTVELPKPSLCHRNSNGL

[21] = target: Mitogen-activated protein kinase kinase kinase 9 (Homo sapiens) (UniProt P80192); assay: Inhibition of human MAP3K9 at 1 uM using RBER-GSK3 as substrate in presence of 33P-ATP by ProQinase assay
Mitogen-activated protein kinase kinase kinase 9 (Homo sapiens), sequence (P80192 whole entry, looked up): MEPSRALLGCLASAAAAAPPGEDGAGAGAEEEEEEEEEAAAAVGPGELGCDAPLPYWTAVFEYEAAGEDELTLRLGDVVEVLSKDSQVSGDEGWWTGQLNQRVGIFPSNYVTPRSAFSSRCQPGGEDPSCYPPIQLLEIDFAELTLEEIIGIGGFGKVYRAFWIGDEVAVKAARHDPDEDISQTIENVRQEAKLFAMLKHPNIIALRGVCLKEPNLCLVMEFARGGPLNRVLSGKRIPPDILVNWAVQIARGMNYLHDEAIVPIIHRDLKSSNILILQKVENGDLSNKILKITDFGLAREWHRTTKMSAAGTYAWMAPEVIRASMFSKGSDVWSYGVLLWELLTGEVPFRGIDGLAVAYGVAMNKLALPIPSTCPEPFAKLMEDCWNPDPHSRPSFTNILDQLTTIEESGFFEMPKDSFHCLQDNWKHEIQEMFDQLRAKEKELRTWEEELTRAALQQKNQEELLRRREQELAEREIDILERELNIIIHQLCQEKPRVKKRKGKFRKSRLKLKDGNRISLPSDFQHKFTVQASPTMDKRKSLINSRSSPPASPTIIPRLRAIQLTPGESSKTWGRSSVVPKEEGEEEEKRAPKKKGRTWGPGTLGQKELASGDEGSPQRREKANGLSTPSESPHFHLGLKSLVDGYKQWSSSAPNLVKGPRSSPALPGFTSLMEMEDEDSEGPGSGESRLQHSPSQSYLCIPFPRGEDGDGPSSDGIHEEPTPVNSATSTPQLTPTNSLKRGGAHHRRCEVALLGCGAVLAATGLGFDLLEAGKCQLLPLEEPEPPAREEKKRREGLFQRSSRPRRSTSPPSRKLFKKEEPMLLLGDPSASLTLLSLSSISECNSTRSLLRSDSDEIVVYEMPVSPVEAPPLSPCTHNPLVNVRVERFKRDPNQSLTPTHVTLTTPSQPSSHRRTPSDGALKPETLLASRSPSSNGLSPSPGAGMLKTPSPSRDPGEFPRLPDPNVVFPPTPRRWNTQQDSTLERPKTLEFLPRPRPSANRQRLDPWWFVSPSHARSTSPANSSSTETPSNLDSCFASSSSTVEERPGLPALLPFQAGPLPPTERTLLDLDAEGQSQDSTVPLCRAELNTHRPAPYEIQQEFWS

[22] = target: Serine/threonine-protein kinase Sgk3 (Homo sapiens) (UniProt Q96BR1); assay: Inhibition of human SGK3 at 1 uM using RBER-GSK3 as substrate in presence of 33P-ATP by ProQinase assay
Serine/threonine-protein kinase Sgk3 (Homo sapiens), sequence (Q96BR1 whole entry): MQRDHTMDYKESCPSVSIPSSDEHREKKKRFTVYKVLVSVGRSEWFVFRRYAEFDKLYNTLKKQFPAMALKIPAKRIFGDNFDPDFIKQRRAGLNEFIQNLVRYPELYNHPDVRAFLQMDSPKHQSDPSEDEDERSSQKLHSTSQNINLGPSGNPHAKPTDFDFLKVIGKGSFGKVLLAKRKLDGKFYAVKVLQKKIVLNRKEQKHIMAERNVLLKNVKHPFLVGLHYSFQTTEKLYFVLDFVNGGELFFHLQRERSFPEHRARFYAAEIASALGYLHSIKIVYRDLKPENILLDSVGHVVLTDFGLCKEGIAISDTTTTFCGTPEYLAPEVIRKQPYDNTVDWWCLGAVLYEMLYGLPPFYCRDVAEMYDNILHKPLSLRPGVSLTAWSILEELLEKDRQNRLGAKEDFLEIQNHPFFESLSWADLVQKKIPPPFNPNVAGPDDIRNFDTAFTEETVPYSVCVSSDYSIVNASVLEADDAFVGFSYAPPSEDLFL

[23] = target: Phosphatidylinositol 4-kinase type 2-alpha (Homo sapiens, UniProt Q9BTU6); assay: Inhibition of human PI4K2A using PI/PS as substrate by ADP-Glo assay
U2OS = assay: Inhibition of PI3K in human U2OS cells expressing FLAG-tagged SGK3 assessed as reduction in PRAS40 phosphorylation at T246 residues at 0.01 to 1 uM 1 hr by immunoblot analysis; format: cell-based; details: dose 0.01-1 µM
Outline: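 Flp-In T-REx U2OS cells were grown in McCoy medium with 10% FBS. Expression of C-terminally FLAG-tagged full-length SGK3 was induced with 0.01 mg/ml doxycycline for 24 h. Cells were treated with inhibitor for 1 h and lysed in phosphatase-inhibitor buffer. Lysates were cleared at 16000 g for 10 min at 4°C, protein was measured by Bradford, and phosphorylation was read by immunoblot with ECL detection.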

Casein kinase I isoform gamma-2 (Homo sapiens), sequence (P78368 whole entry, looked up, the tested form may be a part, canonical isoform): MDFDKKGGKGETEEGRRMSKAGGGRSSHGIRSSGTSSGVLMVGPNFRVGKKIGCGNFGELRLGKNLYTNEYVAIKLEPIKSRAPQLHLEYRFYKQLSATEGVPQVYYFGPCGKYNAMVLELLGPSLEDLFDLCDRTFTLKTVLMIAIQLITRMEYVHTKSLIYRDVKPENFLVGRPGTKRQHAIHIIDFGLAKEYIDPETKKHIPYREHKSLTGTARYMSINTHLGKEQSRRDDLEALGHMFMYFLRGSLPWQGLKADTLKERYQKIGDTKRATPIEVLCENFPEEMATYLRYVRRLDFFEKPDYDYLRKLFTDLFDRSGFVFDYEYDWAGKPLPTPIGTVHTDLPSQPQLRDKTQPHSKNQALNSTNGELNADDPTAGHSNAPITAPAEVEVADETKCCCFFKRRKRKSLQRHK

CC(C)(O)CNc1ncc(-c2ccnc(Nc3ccnc(Cl)c3)n2)c(CC2CC2)n1
93%: Activity [5]
122%: Activity [1]
104%: Activity [2]
95%: Activity [4]
inactive: inhibition [6] | inhibition [7] | inhibition [8] | inhibition [9] | inhibition [10] | inhibition [11] | inhibition [12] | inhibition [13] | inhibition [14] | inhibition [15] | inhibition [16] | inhibition [17] | inhibition [18] | inhibition [19] | inhibition [20] | inhibition [21] | inhibition [22] | inhibition (U2OS)
103%: Activity [3]
> 10 µM: IC50 [23]
